According to article PMC7081261 (ACS Omega, 2020):

Tested on: DU-145 prostate carcinoma cells
Experiment: MTT cell viability assay
Assay type: cell-based
Conditions: 24 h
Summary of the method: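 DU-145 prostate carcinoma cells grown at 37 °C, 5% CO2, then seeded at 1.5 × 10^5 cells per well. Test compound dilution series (10–500 μg/mL) prepared in RPMI-1640 and applied for 24 h; viability read by MTT, expressed as IC50. Elevated-Zn2+ conditions: medium adjusted with 50 μM ZnCl2. DTNB conditions: cells preincubated 1 h in RPMI-1640 with 2.5 mM DTNB, and dilution series supplemented with 1 mM DTNB during the 24 h exposure.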

| Substance | cytotoxicity against DU-145 cells (in words) (elevated Zn2+ (50 μM ZnCl2), no DTNB) | cytotoxicity against DU-145 cells (in words) (normal Zn2+ conditions (no ZnCl2 added)) | cytotoxicity against DU-145 cells (in words) (Zn2+ condition not stated) |
| --- | --- | --- | --- |
| (GHHPG)2 | No activity | No activity | – |
| H2N-EAEAEA-SS-(Ac)CAhxGHHPHGHHPH-amide (disulfide) [(EA)3-thiol] | – | – | no activity |
